According to ChEMBL document CHEMBL3627671, “Novel derivatives of nitro-substituted salicylic acids: Synthesis, antimicrobial activity and cytotoxicity” (Bioorg Med Chem, 2015):
Converted amounts (≈) assume the structure as drawn.

Columns and labels:
Assay type in all cases: functional
[1] = test system: Escherichia coli; test: Antibacterial activity against Escherichia coli CCM4517 after 24 hrs by microdilution broth method; conditions: CCM4517, 24 h
Summary of the method: (§1)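 Mueller-Hinton broth microdilution (modified M07-A07), pH 7.4 (±0.2). Compounds dissolved in DMSO, tested at final 500 to 0.49 µmol/L. Inoculum in sterile water matched to 0.5 McFarland. Incubated in the dark, humid atmosphere, 35 °C, read at 24 and 48 h visually and at 540 nm. MIC taken as ≥95% growth reduction (IC95) versus control.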

[2] = test system: Lichtheimia corymbifera; test: Antifungal activity against Absidia corymbifera 272 after 24 hrs by microdilution broth method; conditions: Lichtheimia corymbifera, 272, 24 h
Summary of the method: (§2)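 CLSI M27-A3 broth microdilution in RPMI 1640 with glutamine, buffered to pH 7.0 with MOPS; DMSO diluent. Yeast inoculum 5 × 10^3 ± 0.2 CFU/mL. Moulds grown on Sabouraud agar 3–10 days before spore harvest, final inoculum 0.5-5 × 10^4 CFU/mL, checked in a Bürker chamber. Incubated dark, humid, 35 °C, read at 24 and 48 h visually and at 540 nm. MIC taken as ≥80% (yeasts) or ≥50% (filamentous) growth reduction versus control.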

[3] = test system: Mycobacterium kansasii; test: Antimycobacterial activity against Mycobacterium kansasii 235/80 after 7 days; conditions: 235/80, 168 h
Summary of the method: (§3)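 Šula's semisynthetic medium micromethod at 37 °C, read after 7, 14 and 21 days. The 1.0 McFarland suspension was diluted 10^-4. MIC determined. 6509/96 is a clinical isolate.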

[4] = test system: Trichophyton mentagrophytes; test: Antifungal activity against Trichophyton mentagrophytes 445 after 48 hrs by microdilution broth method; conditions: Trichophyton mentagrophytes, 445, 48 h
[5] = test system: Pichia kudriavzevii; test: Antifungal activity against Candida krusei E28 after 48 hrs by microdilution broth method; conditions: E28, 48 h; summary of the method: as §2
[6] = test system: Candida tropicalis; test: Antifungal activity against Candida tropicalis 156 after 24 hrs by microdilution broth method; conditions: Candida tropicalis, 156, 24 h; summary of the method: as §2
[7] = test system: Candida tropicalis; test: Antifungal activity against Candida tropicalis 156 after 48 hrs by microdilution broth method; conditions: Candida tropicalis, 156, 48 h; summary of the method: as §2
[8] = test system: Nakaseomyces glabratus; test: Antifungal activity against Candida glabrata 20/I after 24 hrs by microdilution broth method; summary of the method: as §2
[9] = test system: Nakaseomyces glabratus; test: Antifungal activity against Candida glabrata 20/I after 48 hrs by microdilution broth method; summary of the method: as §2
[10] = test system: Mycobacterium kansasii; test: Antimycobacterial activity against Mycobacterium kansasii 6509/96 after 14 days; conditions: 6509/96, 336 h; summary of the method: as §3
[11] = test system: Aspergillus fumigatus; test: Antifungal activity against Aspergillus fumigatus 231 after 24 hrs by microdilution broth method; conditions: Aspergillus fumigatus, 231, 24 h; summary of the method: as §2
[12] = test system: Mycobacterium avium; test: Antimycobacterial activity against Mycobacterium avium 330/80 after 21 days; conditions: 330/80, 504 h
[13] = test system: Mycobacterium kansasii; test: Antimycobacterial activity against Mycobacterium kansasii 235/80 after 21 days; conditions: 235/80, 504 h; summary of the method: as §3
[14] = test system: Staphylococcus epidermidis; test: Antibacterial activity against Staphylococcus epidermidis H 6966/08 after 24 hrs by microdilution broth method; conditions: H 6966/08, 24 h; summary of the method: as §1
[15] = test system: Staphylococcus aureus; test: Antibacterial activity against Staphylococcus aureus CCM 4516/08 after 48 hrs by microdilution broth method; conditions: CCM 4516/08, 48 h
[16] = test system: Enterococcus sp.; test: Antibacterial activity against Enterococcus sp. J 14365/08 after 48 hrs by microdilution broth method; conditions: J 14365/08, 48 h; summary of the method: as §1
[17] = test system: Mycobacterium avium; test: Antimycobacterial activity against Mycobacterium avium 330/80 after 14 days; conditions: 330/80, 336 h
[18] = test system: Escherichia coli; test: Antibacterial activity against Escherichia coli CCM4517 after 48 hrs by microdilution broth method; conditions: CCM4517, 48 h; summary of the method: as §1
[19] = test system: Klebsiella pneumoniae; test: Antibacterial activity against Klebsiella pneumoniae D 11750/08 after 24 hrs by microdilution broth method; conditions: D 11750/08, 24 h; summary of the method: as §1
[20] = test system: Klebsiella pneumoniae; test: Antibacterial activity against Klebsiella pneumoniae D 11750/08 after 48 hrs by microdilution broth method; conditions: D 11750/08, 48 h; summary of the method: as §1
[21] = test system: Aspergillus fumigatus; test: Antifungal activity against Aspergillus fumigatus 231 after 48 hrs by microdilution broth method; conditions: Aspergillus fumigatus, 231, 48 h; summary of the method: as §2
[22] = test system: Klebsiella pneumoniae; test: Antibacterial activity against ESBL-positive Klebsiella pneumoniae J 14368/08 after 48 hrs by microdilution broth method; conditions: J 14368/08, 48 h; summary of the method: as §1
[23] = test system: Mycobacterium tuberculosis; test: Antimycobacterial activity against Mycobacterium tuberculosis H37Rv 331/88 after 14 days; conditions: H37Rv 331/88, 336 h
[24] = test system: Trichosporon asahii; test: Antifungal activity against Trichosporon asahii 1188 after 24 hrs by microdilution broth method; conditions: Trichosporon asahii, 1188, 24 h; summary of the method: as §2
[25] = test system: Mycobacterium kansasii; test: Antimycobacterial activity against Mycobacterium kansasii 6509/96 after 21 days; conditions: 6509/96, 504 h; summary of the method: as §3
[26] = test system: Enterococcus sp.; test: Antibacterial activity against Enterococcus sp. J 14365/08 after 24 hrs by microdilution broth method; conditions: J 14365/08, 24 h; summary of the method: as §1
[27] = test system: Pseudomonas aeruginosa; test: Antibacterial activity against Pseudomonas aeruginosa CCM 1961 after 24 hrs by microdilution broth method; conditions: CCM 1961, 24 h; summary of the method: as §1
[28] = test system: Trichophyton mentagrophytes; test: Antifungal activity against Trichophyton mentagrophytes 445 after 24 hrs by microdilution broth method; conditions: Trichophyton mentagrophytes, 445, 24 h
[29] = test system: Staphylococcus epidermidis; test: Antibacterial activity against Staphylococcus epidermidis H 6966/08 after 48 hrs by microdilution broth method; conditions: H 6966/08, 48 h; summary of the method: as §1
[30] = test system: Pseudomonas aeruginosa; test: Antibacterial activity against Pseudomonas aeruginosa CCM 1961 after 48 hrs by microdilution broth method; conditions: CCM 1961, 48 h; summary of the method: as §1
[31] = test system: Staphylococcus aureus; test: Antibacterial activity against methicillin-resistant Staphylococcus aureus H 5996/08 after 24 hrs by microdilution broth method; conditions: H 5996/08, 24 h
[32] = test system: Candida albicans; test: Antifungal activity against Candida albicans ATCC 44859 after 24 hrs by microdilution broth method; conditions: ATCC 44859, 24 h; summary of the method: as §2
[33] = test system: Mycobacterium kansasii; test: Antimycobacterial activity against Mycobacterium kansasii 235/80 after 14 days; conditions: 235/80, 336 h; summary of the method: as §3
[34] = test system: Candida albicans; test: Antifungal activity against Candida albicans ATCC 44859 after 48 hrs by microdilution broth method; conditions: ATCC 44859, 48 h; summary of the method: as §2
[35] = test system: Pichia kudriavzevii; test: Antifungal activity against Candida krusei E28 after 24 hrs by microdilution broth method; conditions: E28, 24 h; summary of the method: as §2
[36] = test system: Lichtheimia corymbifera; test: Antifungal activity against Absidia corymbifera 272 after 48 hrs by microdilution broth method; conditions: Lichtheimia corymbifera, 272, 48 h; summary of the method: as §2
[37] = test system: Trichosporon asahii; test: Antifungal activity against Trichosporon asahii 1188 after 48 hrs by microdilution broth method; conditions: Trichosporon asahii, 1188, 48 h; summary of the method: as §2
[38] = test system: Staphylococcus aureus; test: Antibacterial activity against methicillin-resistant Staphylococcus aureus H 5996/08 after 48 hrs by microdilution broth method; conditions: H 5996/08, 48 h
[39] = test system: Staphylococcus aureus; test: Antibacterial activity against Staphylococcus aureus CCM 4516/08 after 24 hrs by microdilution broth method; conditions: CCM 4516/08, 24 h
[40] = test system: Klebsiella pneumoniae; test: Antibacterial activity against ESBL-positive Klebsiella pneumoniae J 14368/08 after 24 hrs by microdilution broth method; conditions: J 14368/08, 24 h; summary of the method: as §1
[41] = test system: Mycobacterium kansasii; test: Antimycobacterial activity against Mycobacterium kansasii 6509/96 after 7 days; conditions: 6509/96, 168 h; summary of the method: as §3
[42] = test system: Mycobacterium tuberculosis; test: Antimycobacterial activity against Mycobacterium tuberculosis H37Rv 331/88 after 21 days; conditions: H37Rv 331/88, 504 h

Structure (SMILES): O=C(Nc1cccc(Cl)c1)c1ccc([N+](=O)[O-])cc1O
- MIC [1]: > 500 µM
- MIC [2]: 62.5 µM (≈ 18.3 µg/mL)
- MIC [3]: 8 µM (≈ 2.34 µg/mL)
- MIC [4]: 62.5 µM (≈ 18.3 µg/mL)
- MIC [5]: 125 µM (≈ 36.6 µg/mL)
- MIC [6]: > 500 µM
- MIC [7]: > 500 µM
- MIC [8]: > 500 µM
- MIC [9]: > 500 µM
- MIC [10]: 16 µM (≈ 4.68 µg/mL)
- MIC [11]: 62.5 µM (≈ 18.3 µg/mL)
- MIC [12]: 62.5 µM (≈ 18.3 µg/mL)
- MIC [13]: 16 µM (≈ 4.68 µg/mL)
- MIC [14]: 7.81 µM (≈ 2.29 µg/mL)
- MIC [15]: 15.6 µM (≈ 4.57 µg/mL)
- MIC [16]: > 500 µM
- MIC [17]: 32 µM (≈ 9.37 µg/mL)
- MIC [18]: > 500 µM
- MIC [19]: > 500 µM
- MIC [20]: > 500 µM
- MIC [21]: 125 µM (≈ 36.6 µg/mL)
- MIC [22]: > 500 µM
- MIC [23]: 8 µM (≈ 2.34 µg/mL)
- MIC [24]: 62.5 µM (≈ 18.3 µg/mL)
- MIC [25]: 16 µM (≈ 4.68 µg/mL)
- MIC [26]: 500 µM (≈ 146 µg/mL)
- MIC [27]: > 500 µM
- MIC [28]: 62.5 µM (≈ 18.3 µg/mL)
- MIC [29]: 15.6 µM (≈ 4.57 µg/mL)
- MIC [30]: > 500 µM
- MIC [31]: 7.81 µM (≈ 2.29 µg/mL)
- MIC [32]: > 500 µM
- MIC [33]: 16 µM (≈ 4.68 µg/mL)
- MIC [34]: > 500 µM
- MIC [35]: 62.5 µM (≈ 18.3 µg/mL)
- MIC [36]: 250 µM (≈ 73.2 µg/mL)
- MIC [37]: 125 µM (≈ 36.6 µg/mL)
- MIC [38]: 15.6 µM (≈ 4.57 µg/mL)
- MIC [39]: 7.81 µM (≈ 2.29 µg/mL)
- MIC [40]: > 500 µM
- MIC [41]: 16 µM (≈ 4.68 µg/mL)
- MIC [42]: 16 µM (≈ 4.68 µg/mL)

Structure (SMILES): O=C(Nc1cccc(F)c1)c1ccc([N+](=O)[O-])cc1O
- MIC [1]: 250 µM (≈ 69.1 µg/mL)
- MIC [2]: 250 µM (≈ 69.1 µg/mL)
- MIC [3]: 16 µM (≈ 4.42 µg/mL)
- MIC [4]: 500 µM (≈ 138 µg/mL)
- MIC [5]: 62.5 µM (≈ 17.3 µg/mL)
- MIC [6]: 250 µM (≈ 69.1 µg/mL)
- MIC [7]: 500 µM (≈ 138 µg/mL)
- MIC [8]: > 500 µM
- MIC [9]: > 500 µM
- MIC [10]: 32 µM (≈ 8.84 µg/mL)
- MIC [11]: 250 µM (≈ 69.1 µg/mL)
- MIC [12]: 125 µM (≈ 34.5 µg/mL)
- MIC [13]: 32 µM (≈ 8.84 µg/mL)
- MIC [14]: 15.6 µM (≈ 4.31 µg/mL)
- MIC [15]: 31.2 µM (≈ 8.63 µg/mL)
- MIC [16]: > 500 µM
- MIC [17]: 62.5 µM (≈ 17.3 µg/mL)
- MIC [18]: 250 µM (≈ 69.1 µg/mL)
- MIC [19]: 500 µM (≈ 138 µg/mL)
- MIC [20]: > 500 µM
- MIC [21]: 250 µM (≈ 69.1 µg/mL)
- MIC [22]: 500 µM (≈ 138 µg/mL)
- MIC [23]: 16 µM (≈ 4.42 µg/mL)
- MIC [24]: 250 µM (≈ 69.1 µg/mL)
- MIC [25]: 32 µM (≈ 8.84 µg/mL)
- MIC [26]: 500 µM (≈ 138 µg/mL)
- MIC [27]: > 500 µM
- MIC [28]: 500 µM (≈ 138 µg/mL)
- MIC [29]: 31.2 µM (≈ 8.63 µg/mL)
- MIC [30]: > 500 µM
- MIC [31]: 15.6 µM (≈ 4.31 µg/mL)
- MIC [32]: 250 µM (≈ 69.1 µg/mL)
- MIC [33]: 16 µM (≈ 4.42 µg/mL)
- MIC [34]: 500 µM (≈ 138 µg/mL)
- MIC [35]: 62.5 µM (≈ 17.3 µg/mL)
- MIC [36]: 250 µM (≈ 69.1 µg/mL)
- MIC [37]: 250 µM (≈ 69.1 µg/mL)
- MIC [38]: 31.2 µM (≈ 8.63 µg/mL)
- MIC [39]: 15.6 µM (≈ 4.31 µg/mL)
- MIC [40]: 500 µM (≈ 138 µg/mL)
- MIC [41]: 16 µM (≈ 4.42 µg/mL)
- MIC [42]: 16 µM (≈ 4.42 µg/mL)
